Screen size: about 360,000 compounds; about 3,600 (1%) were called active.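 How the source made its calls: active means activation above the mean activation of all test compounds in the run plus 3 SD (cut at about 38% in these data); inactive means the rest.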 The sample as a whole holds a higher share of actives than the screen did.

Trace amine-associated receptor 1 (Homo sapiens), sequence (Q96RJ0 whole entry, looked up): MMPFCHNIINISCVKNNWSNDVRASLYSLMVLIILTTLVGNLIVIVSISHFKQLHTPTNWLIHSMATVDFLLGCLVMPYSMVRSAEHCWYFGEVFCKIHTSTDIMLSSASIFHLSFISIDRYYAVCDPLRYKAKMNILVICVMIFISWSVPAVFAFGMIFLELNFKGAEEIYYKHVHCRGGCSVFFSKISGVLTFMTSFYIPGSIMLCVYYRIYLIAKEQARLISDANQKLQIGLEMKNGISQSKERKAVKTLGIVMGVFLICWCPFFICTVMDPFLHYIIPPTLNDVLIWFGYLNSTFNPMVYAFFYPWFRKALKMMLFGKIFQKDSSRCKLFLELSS

This assay addresses Trace amine-associated receptor 1 (Homo sapiens) (UniProt Q96RJ0). Description: activators of TAAR1 calcium mobilization – Fluo-8 calcium fluorescence, CHO RD-HGA16 cells, primary screen (AID 624467). The settings on record: CHO RD-HGA16 TAAR1, Fluo-8 calcium fluorescence; at 3 µM; active compounds read high; vehicle wells 0%, saturating PEA agonist 100%. The method, boiled down: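 Signal – calcium-sensitive Fluo-8 signal, excitation 470-495, emission 515-575 nm · System – RD-HGA16 (CHO) cells co-expressing Gα16 and hTAAR1 · Incubation – 17-24 h seeding, 75 min 37 °C dye, 30 min RT · Compound dosing – 3 µM single concentration · Repeats – no replicates (n 1)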
On the technique in general: A change in cytosolic calcium serves as a functional read-out for many receptors and channels.
Turning to `CCC(CC)NC(=O)CSc1nnc(-c2c[nH]c3ccccc23)o1`, the activation was 3.45% (inactive).
In the case of `CN(C)CCCN(C(=O)c1ccc(S(=O)(=O)N2CCCCCC2)cc1)c1nc2ccc(Br)cc2s1` it was 58.3% (active).
In the case of `COc1ccc(-c2c(C#Cc3ccccc3)c3ccccc3n2C)cc1` it was 1.86% (inactive); in that of `Cc1ccsc1C(=O)NNC(=O)COc1ccc(Br)cc1`, 1.12% (inactive).
In the case of `CCn1cc(CN2CCC(C(=O)Nc3cccc(-c4cccc(Cl)c4)c3)CC2)c(C)n1`, the activation is 19.7% (inactive).
`COc1ccccc1Cc1c(-c2ccc(F)cc2)nc2ccc(C)cn12`: the activation is 0.01% (inactive).
The value for `Cc1cc2cc3c(N)[nH]nc3nc2cc1C` was 2.1% (inactive).
For `CC(=O)NC(=S)NNC(=O)c1ccc(Br)cc1`, the activation is 6.34% (inactive).
Regarding `NC(Cc1ccc(F)cc1)c1csc(Nc2nncc3ccccc23)n1` (stereo not given), the activation is 35.4% (inactive).
The value for `CCOc1ccc(Cn2nnc(C(=O)NCc3ccccc3)c2N)cc1` was 83.3% (active); that for `COC(=O)C1=C(C)N(Cc2ccccc2C(F)(F)F)C(=NCc2ccc(OC)cc2)NC1c1cccc(C(F)(F)F)c1` (stereo not given) was 9.5% (inactive); that for `COCCNC(=S)N(C)[C@H]1C[C@H]2c3[nH]c4ccccc4c3CCN2C[C@H]1[C@H](C)O` was 3.21% (inactive).
Turning to `O=C(N[C@H](C(=O)N1CCC[C@H]1C(=O)NCCc1ccccc1Cl)c1ccccc1)c1ccccc1`, the activation was 57.5% (active).
The value for `COc1ccc(CCN(C)C(=O)C23CC4CC(CC(Cl)(C4)C2)C3)cc1OC` was -1.21% (inactive).
The value for `CC(=O)c1ccc(Nc2nc(C(N)c3ccccc3)cs2)cc1` (stereo not given) was 4.52% (inactive).
In the case of `CCOC(=O)N1CCN(C(=O)c2ccccc2SCC(=O)NCC2CCCCC2)CC1` it was 2.29% (inactive); in that of `COc1ccc(N2C(=O)CC(Nc3ccc(F)cc3)C2=O)c([N+](=O)[O-])c1` (stereo not given), 2.14% (inactive).
For the compound `CCOC(=O)Cc1csc(NC(NC(=O)OCC)(C(F)(F)F)C(F)(F)F)n1`, the activation was 11.4% (inactive).
Take `Cc1cc(=O)[nH]c(Nc2cccc(Br)c2)n1`: the activation was 26.1% (inactive).
The value for `O=C(/C=C/c1ccco1)NC(=S)N1CCCCC1` was 1.82% (inactive).
In the case of `O=C1CCCN2N=C(SCC(=O)Nc3ccc(Br)cc3)SC2=N1` it was 46.4% (active).
Turning to `O=C(NNC(=S)NC(=O)c1cn(-c2ccccc2)nc1-c1ccccc1)c1ccncc1`, the activation is 118% (active).
The value for `O=C(COC(=O)CCc1c[nH]c2ccccc12)Nc1cccc(Cl)c1` was 3.56% (inactive).
As for `COc1ccc(C(=O)NC(=S)NNC(=O)CCc2ccccc2)cc1`, the activation is 108% (active).
In the case of `CCN(C(=O)c1ccc(Br)cc1)c1ccccc1` it was 0.89% (inactive); in that of `O=C(C(=O)N1CCN(c2ccccc2)CC1)c1ccc2c(c1)OCO2`, -0.35% (inactive); in that of `CCC(C(=O)OCC(=O)Nc1c(Cl)cc(Cl)cc1Cl)c1ccccc1` (stereo not given), 8.86% (inactive).
In the case of `O=C(NCC1(N2CCCCC2)CCCCC1)c1cccc(S(=O)(=O)Nc2ccccc2Cl)c1`, the activation was -0.1% (inactive).
`CCn1nnc(NC(=O)c2cc(Cl)c(OC)c(Cl)c2)n1`: the activation is 5.93% (inactive).
The value for `O=C(O)/C=C/c1ccc(S(=O)(=O)N2CCCCCC2)cc1` was 4.85% (inactive).
